{"source": "ChEMBL document CHEMBL1134085", "about": "“Discovery of potent and selective phenylalanine derived CCR3 antagonists. Part 1” (Bioorg Med Chem Lett, 2001)", "key": {"[1]": {"target": "T1, C-C chemokine receptor type 3 (Homo sapiens, UniProt P51677)", "T1 sequence (P51677 whole entry)": "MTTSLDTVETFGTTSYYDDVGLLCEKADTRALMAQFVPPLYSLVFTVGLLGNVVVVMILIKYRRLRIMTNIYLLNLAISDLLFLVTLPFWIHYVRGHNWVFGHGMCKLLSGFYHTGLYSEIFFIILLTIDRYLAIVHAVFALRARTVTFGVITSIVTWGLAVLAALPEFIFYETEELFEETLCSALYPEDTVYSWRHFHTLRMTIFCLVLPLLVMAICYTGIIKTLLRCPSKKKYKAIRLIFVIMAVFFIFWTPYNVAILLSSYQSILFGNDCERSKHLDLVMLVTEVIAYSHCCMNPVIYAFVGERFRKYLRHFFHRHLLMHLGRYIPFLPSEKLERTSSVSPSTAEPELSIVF", "assay": "Inhibitory activity against human eosinophil C-C chemokine receptor type 3 using [125I]- human eotaxin as the radioligand", "procedure,_shortened": "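Competition binding on CCR3 from purified human eosinophils as receptor source, with [125I]human eotaxin as radioligand; IC50 taken as displacement of radioligand binding.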"}, "[2]": {"target": "T1, C-C chemokine receptor type 3", "assay": "[…] activity against C-C chemokine receptor type 3 by displacing [125I]-MCP-4 radioligand, using CCR3 binding assay"}, "[3]": {"target": "T1, C-C chemokine receptor type 3", "assay": "[…] against C-C chemokine receptor type 3 by displacing Eotaxin radioligand, using [Ca2+] mobilization assay", "assay_type": "functional", "procedure,_shortened": "(§1)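 Functional antagonism was tested in RBL-2H3 cells expressing CCR3. Cells were challenged with eotaxin or eotaxin-2, and the resulting rise in intracellular Ca2+ was measured. Inhibition of this calcium mobilization is reported as an IC50 in nM.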"}, "[4]": {"target": "T1, C-C chemokine receptor type 3", "assay": "[…] activity against C-C chemokine receptor type 3 by displacing Eotaxin-2 radioligand, using [Ca2+] mobilization assay", "assay_type": "functional", "procedure,_shortened": "as §1"}}, "note": "Where “and” joins values, the source holds several entries; their conditions need not be identical. Identical values can stand only once. Where a SMILES comes first, the peptide text is derived from it. The star is where a group is joined. Cbz = O=C(OCc1ccccc1)*", "data": [{"compound": "CCOC(=O)[C@H](C)NC(=O)c1ccccc1", "values": [{"measurement": "IC50", "setting": "[1]", "value": 9, "unit": "µM"}]}, {"compound": "CCOC(=O)[C@H](Cc1ccc(O)cc1)NC(=O)[C@H](CCC(N)=O)NC(=O)OCc1ccccc1", "note": "(Cbz-Gln-Tyr-OEt)", "values": [{"measurement": "IC50", "setting": "[1]", "value": "> 25", "unit": "µM"}]}, {"compound": "CCOC(=O)[C@H](Cc1ccc(O)cc1)NC(=O)[C@H](CC(N)=O)NC(=O)OCc1ccccc1", "note": "(Cbz-Asn-Tyr-OEt)", "values": [{"measurement": "IC50", "setting": "[1]", "value": "> 25", "unit": "µM"}]}, {"compound": "CCOC(=O)[C@H](Cc1c[nH]c2ccccc12)NC(=O)c1ccccc1", "values": [{"measurement": "IC50", "setting": "[1]", "value": 0.325, "unit": "µM"}]}, {"compound": "CCOC(=O)[C@H](Cc1ccc([N+](=O)[O-])cc1)NC(=O)c1ccc(C)cc1C", "values": [{"measurement": "IC50", "setting": "[1]", "value": 0.003, "unit": "µM"}]}, {"compound": "CCOC(=O)[C@H](Cc1ccccc1)NC(=O)c1ccccc1", "values": [{"measurement": "IC50", "setting": "[1]", "value": 0.19, "unit": "µM"}]}, {"compound": "CCOC(=O)[C@H](Cc1ccc([N+](=O)[O-])cc1)NC(=O)c1ccccc1", "values": [{"measurement": "IC50", "setting": "[1]", "value": 0.049, "unit": "µM"}]}, {"compound": "CCOC(=O)[C@H](Cc1cc(I)c(O)c(I)c1)NC(=O)c1ccccc1", "values": [{"measurement": "IC50", "setting": "[1]", "value": 0.535, "unit": "µM"}]}, {"compound": "CCOC(=O)[C@H](Cc1ccc(O)cc1)NC(=O)Cc1ccccc1", "values": [{"measurement": "IC50", "setting": "[1]", "value": 2.6, "unit": "µM"}]}, {"compound": "CCOC(=O)[C@H](Cc1ccc(O)cc1)NC(=O)[C@H](Cc1ccccc1)NC(=O)OCc1ccccc1", "note": "(Cbz-Phe-Tyr-OEt)", "values": [{"measurement": "IC50", "setting": "[1]", "value": 6.25, "unit": "µM"}]}, {"compound": "CCOC(=O)[C@H](Cc1ccc([N+](=O)[O-])cc1)NC(=O)c1cccc2ccccc12", "values": [{"measurement": "IC50", "setting": "[1]", "value": 0.008, "unit": "µM"}]}, {"compound": "COC(=O)[C@H](Cc1ccc([N+](=O)[O-])cc1)NC(=O)c1cccc2ccccc12", "values": [{"measurement": "IC50", "setting": "[1]", "value": 0.005, "unit": "µM"}, {"measurement": "IC50", "setting": "[2]", "value": 0.007, "unit": "µM"}, {"measurement": "IC50", "setting": "[3]", "value": 0.038, "unit": "µM"}, {"measurement": "IC50", "setting": "[4]", "value": "0.035 µM and 0.02 µM"}]}, {"compound": "CCOC(=O)[C@H](Cc1ccc(O)cc1)NC(=O)[C@H](CO)NC(=O)OCc1ccccc1", "note": "(Cbz-Ser-Tyr-OEt)", "values": [{"measurement": "IC50", "setting": "[1]", "value": "> 25", "unit": "µM"}]}, {"compound": "O=C(N[C@@H](Cc1ccc([N+](=O)[O-])cc1)C(=O)NCc1ccccc1)c1cccc2ccccc12", "values": [{"measurement": "IC50", "setting": "[1]", "value": 4, "unit": "µM"}]}, {"compound": "CCOC(=O)[C@H](CCc1ccccc1)NC(=O)c1ccccc1", "values": [{"measurement": "IC50", "setting": "[1]", "value": 5.95, "unit": "µM"}]}, {"compound": "CC(C)OC(=O)[C@H](Cc1ccc([N+](=O)[O-])cc1)NC(=O)c1cccc2ccccc12", "values": [{"measurement": "IC50", "setting": "[1]", "value": 0.021, "unit": "µM"}]}, {"compound": "CCOC(=O)[C@H](Cc1ccc(O)cc1)NC(=O)c1ccccn1", "values": [{"measurement": "IC50", "setting": "[1]", "value": 1.7, "unit": "µM"}]}, {"compound": "CCOC(=O)[C@H](Cc1ccc(O)cc1)NC(=O)c1ccccc1", "values": [{"measurement": "IC50", "setting": "[1]", "value": 0.383, "unit": "µM"}]}, {"compound": "CCOC(=O)[C@H](Cc1ccc(O)cc1)NS(=O)(=O)c1ccc(C)cc1", "values": [{"measurement": "IC50", "setting": "[1]", "value": 16, "unit": "µM"}]}, {"compound": "CCCC(=O)[C@H](Cc1ccc([N+](=O)[O-])cc1)NC(=O)c1cccc2ccccc12", "values": [{"measurement": "IC50", "setting": "[1]", "value": "> 33", "unit": "µM"}]}, {"compound": "CCOC(=O)[C@@H](NC(=O)c1ccccc1)c1ccccc1", "values": [{"measurement": "IC50", "setting": "[1]", "value": "> 20", "unit": "µM"}]}, {"compound": "CCOC(=O)[C@H](Cc1ccc(O)cc1)NC(=O)c1cccc2ccccc12", "values": [{"measurement": "IC50", "setting": "[1]", "value": 0.08, "unit": "µM"}]}, {"compound": "CCOC(=O)[C@@H](Cc1ccc(O)cc1)NC(=O)c1ccccc1", "values": [{"measurement": "IC50", "setting": "[1]", "value": "> 50", "unit": "µM"}]}, {"compound": "CCOC(=O)[C@H](Cc1ccc(O)cc1)NC(=O)Nc1ccccc1", "values": [{"measurement": "IC50", "setting": "[1]", "value": "> 33", "unit": "µM"}]}, {"compound": "O=C(N[C@@H](Cc1ccc([N+](=O)[O-])cc1)C(=O)OCc1ccccc1)c1cccc2ccccc12", "values": [{"measurement": "IC50", "setting": "[1]", "value": 0.018, "unit": "µM"}]}, {"compound": "CC(C)(C)OC(=O)[C@H](Cc1ccc([N+](=O)[O-])cc1)NC(=O)c1cccc2ccccc12", "values": [{"measurement": "IC50", "setting": "[1]", "value": 0.057, "unit": "µM"}]}, {"compound": "CN(C)C(=O)[C@H](Cc1ccc([N+](=O)[O-])cc1)NC(=O)c1cccc2ccccc12", "values": [{"measurement": "IC50", "setting": "[1]", "value": "> 33", "unit": "µM"}]}]}
